Results from ChEMBL document CHEMBL4049434, “Radiolabeled Dibenzodiazepinone-Type Antagonists Give Evidence of Dualsteric Binding at the M2 Muscarinic Acetylcholine Receptor” (J Med Chem, 2017).
pIC50, pKi: −log10 of the molar value.

Key:
[1] = target: T1, Muscarinic acetylcholine receptor M2 (Homo sapiens) (UniProt P08172); experiment: Binding affinity to human muscarinic acetylcholine receptor M2 expressed in live adherent CHOK9 cells at Kd in presence of 500-fold excess atropine after 2 hrs by liquid scintillation counting assay relative to control; format: cell-based; conditions: tested as the 3H-labelled form
T1 sequence (whole entry): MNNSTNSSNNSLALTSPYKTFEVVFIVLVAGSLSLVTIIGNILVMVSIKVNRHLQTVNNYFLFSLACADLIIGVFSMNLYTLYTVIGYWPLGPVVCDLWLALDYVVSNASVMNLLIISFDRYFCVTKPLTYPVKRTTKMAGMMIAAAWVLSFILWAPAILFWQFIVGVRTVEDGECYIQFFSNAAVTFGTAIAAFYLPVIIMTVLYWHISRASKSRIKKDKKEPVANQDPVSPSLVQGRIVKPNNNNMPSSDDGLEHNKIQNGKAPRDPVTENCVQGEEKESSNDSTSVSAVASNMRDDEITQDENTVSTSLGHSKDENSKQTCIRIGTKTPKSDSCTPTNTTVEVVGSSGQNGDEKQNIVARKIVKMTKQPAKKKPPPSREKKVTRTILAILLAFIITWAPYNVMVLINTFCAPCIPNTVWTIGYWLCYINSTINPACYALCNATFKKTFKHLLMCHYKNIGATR
Summary of the method: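 Live adherent CHO-hM2 cells in L15 medium with 1% BSA, 23 ± 1 °C, 2 h incubation. Competition at 2 nM radioligand; additional 4, 8, 15 and 30 nM in W84 experiments. […] Saturation data fitted one-site; competition by four-parameter logistic fits; at least three experiments in triplicate.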

[2] = target: T2, Muscarinic acetylcholine receptor M5 (Homo sapiens, UniProt P08912); experiment: Displacement of [3H]NMS from human muscarinic acetylcholine receptor M5 expressed in CHOK9 cells after 3 hrs by liquid scintillation counting assay; format: cell-based
T2 sequence (P08912 whole entry): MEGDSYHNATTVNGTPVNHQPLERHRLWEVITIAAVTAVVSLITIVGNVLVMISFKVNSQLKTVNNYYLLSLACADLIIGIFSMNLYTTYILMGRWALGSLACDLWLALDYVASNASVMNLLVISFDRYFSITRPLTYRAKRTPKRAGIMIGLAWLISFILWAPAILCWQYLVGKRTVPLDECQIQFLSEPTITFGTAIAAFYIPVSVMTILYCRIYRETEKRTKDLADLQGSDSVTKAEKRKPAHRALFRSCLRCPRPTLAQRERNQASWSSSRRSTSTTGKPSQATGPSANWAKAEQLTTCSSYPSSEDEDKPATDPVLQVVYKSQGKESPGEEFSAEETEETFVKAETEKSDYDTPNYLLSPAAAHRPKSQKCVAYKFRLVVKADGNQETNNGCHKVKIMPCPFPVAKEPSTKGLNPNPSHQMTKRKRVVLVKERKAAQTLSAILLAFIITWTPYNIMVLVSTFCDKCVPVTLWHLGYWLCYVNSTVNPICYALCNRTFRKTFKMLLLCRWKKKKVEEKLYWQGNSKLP

[3] = target: T1, Muscarinic acetylcholine receptor M2 (Homo sapiens); experiment: Binding affinity to human muscarinic acetylcholine receptor M2 expressed in CHOK9 cell suspension at Kd in presence of 500-fold excess atropine after 2 hrs by liquid scintillation counting assay relative to control; conditions: tested as the 3H-labelled form
[4] = target: T1, Muscarinic acetylcholine receptor M2 (Homo sapiens); experiment: Binding affinity to human muscarinic acetylcholine receptor M2 expressed in CHOK9 cell suspension after 2 hrs by liquid scintillation counting assay; conditions: tested as the 3H-labelled form
[5] = target: T1, Muscarinic acetylcholine receptor M2 (Homo sapiens); experiment: (§1) Competitive antagonist activity at human muscarinic acetylcholine receptor M2 expressed in HEK293 cells coexpressing HA tagged Galpha-protein qi5 assessed as inhibition of 1 uM carbachol-induced IP1 accumulation preincubated for 30 mins followed by carbachol addition measured after 1 hr by HTRF assay; format: functional, cell-based
Summary of the method: (§2)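 HEK-293 transiently cotransfected with human M2R and Gαqi5-HA. Cells preincubated 30 min with antagonist, then carbachol added (final 0.1, 0.3, 1 or 10 μM), 1 h at 37 °C. IP1 detected by HTRF (620/670 nm emission, 330 nm excitation). At least four independent experiments, each in duplicate.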

[6] = target: T3, Muscarinic acetylcholine receptor M2 (Homo sapiens, UniProt P08172); experiment: as §1; format: functional, cell-based; summary of the method: as §2
T3 sequence (P08172 whole entry): T1 sequence (whole entry)

[7] = target: T3, Muscarinic acetylcholine receptor M2; experiment: Displacement of [3H]NMS from human muscarinic acetylcholine receptor M2 expressed in CHOK9 cells after 3 hrs by liquid scintillation counting assay; format: cell-based; conditions: read-out: pKi (converted)
[8] = target: T4, Muscarinic acetylcholine receptor M4 (Homo sapiens, UniProt P08173); experiment: Displacement of [3H]NMS from human muscarinic acetylcholine receptor M4 expressed in CHOK9 cells after 3 hrs by liquid scintillation counting assay; format: cell-based
T4 sequence (P08173 whole entry): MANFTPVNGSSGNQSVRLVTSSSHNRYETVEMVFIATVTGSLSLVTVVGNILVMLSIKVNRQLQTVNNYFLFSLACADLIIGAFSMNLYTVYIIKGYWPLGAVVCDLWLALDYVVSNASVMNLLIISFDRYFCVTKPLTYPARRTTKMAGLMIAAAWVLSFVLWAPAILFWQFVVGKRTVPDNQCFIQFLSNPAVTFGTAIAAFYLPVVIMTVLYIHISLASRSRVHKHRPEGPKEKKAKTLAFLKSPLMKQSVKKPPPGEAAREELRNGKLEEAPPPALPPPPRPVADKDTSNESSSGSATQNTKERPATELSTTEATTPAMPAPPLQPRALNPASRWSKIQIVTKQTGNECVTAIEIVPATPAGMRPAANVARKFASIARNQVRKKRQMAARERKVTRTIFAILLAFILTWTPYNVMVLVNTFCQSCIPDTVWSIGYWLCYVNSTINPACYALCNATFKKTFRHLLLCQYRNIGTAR

[9] = target: T1, Muscarinic acetylcholine receptor M2 (Homo sapiens); experiment: Binding affinity to human muscarinic acetylcholine receptor M2 expressed in CHOK9 cells assessed as dissociation half life after 105 mins by liquid scintillation counting assay; format: cell-based; conditions: tested as the 3H-labelled form
[10] = target: T1, Muscarinic acetylcholine receptor M2 (Homo sapiens); experiment: Binding affinity to human muscarinic acetylcholine receptor M2 expressed in CHOK9 cells assessed as dissociation rate constant after 105 mins by liquid scintillation counting assay; format: cell-based; conditions: tested as the 3H-labelled form
[11] = target: T5, Muscarinic acetylcholine receptor M1 (Homo sapiens, UniProt P11229); experiment: Displacement of [3H]NMS from human muscarinic acetylcholine receptor M1 expressed in CHOK9 cells after 3 hrs by liquid scintillation counting assay; format: cell-based
T5 sequence (P11229 whole entry): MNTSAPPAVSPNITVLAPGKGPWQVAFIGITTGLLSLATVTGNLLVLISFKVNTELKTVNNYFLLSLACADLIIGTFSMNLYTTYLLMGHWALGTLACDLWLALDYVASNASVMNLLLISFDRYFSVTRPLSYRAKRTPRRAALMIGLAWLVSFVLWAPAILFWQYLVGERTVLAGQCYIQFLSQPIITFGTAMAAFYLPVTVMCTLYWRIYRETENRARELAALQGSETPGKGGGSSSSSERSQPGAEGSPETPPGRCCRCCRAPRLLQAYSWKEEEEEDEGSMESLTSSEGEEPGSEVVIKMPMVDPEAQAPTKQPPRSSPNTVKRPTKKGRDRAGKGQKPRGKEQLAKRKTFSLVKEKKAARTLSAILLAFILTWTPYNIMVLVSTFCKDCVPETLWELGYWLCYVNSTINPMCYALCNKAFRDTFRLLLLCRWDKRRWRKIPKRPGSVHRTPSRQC

- Activity [1]: > 60%
- pKi [2]: 7.64
- Activity [3]: < 15%
- Bmax (disintegrations/minute) [4]: 1800
- inhibition [5]: Dose-dependent effect
- pIC50 [6]: 6.76
- Ki [7]: 0.407 nM
- pKi [8]: 9.33
- T1/2 [9]: 1.1 h
- K [10]: 0.011 min⁻¹
- pKi [11]: 8.82
Structure (SMILES): CCC(=O)NCc1cc(C(=O)NCCNC(=O)CCc2cn(CCCCC3CCN(CC(=O)N4c5ccccc5NC(=O)c5ccccc54)CC3)cn2)cc(C(=O)NCCNC(=O)CCc2cn(CCCCC3CCN(CC(=O)N4c5ccccc5NC(=O)c5ccccc54)CC3)cn2)c1.O=C(O)C(F)(F)F.O=C(O)C(F)(F)F.O=C(O)C(F)(F)F.O=C(O)C(F)(F)F
